Experiments:
Plasmodium falciparum = assay: Antimalarial activity against Plasmodium falciparum; assay type: functional, organism-based
How it was run: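 Chloroquine-sensitive Nigerian strain of P. falciparum; inhibition of in vitro growth; IC50 taken as the mean of at least two independent experiments, each run in duplicate.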

Plasmodium vinckei [1] = assay: Antimalarial activity against Plasmodium vinckei 279BY infected in Swiss mice (Mus musculus) dosed perorally for 4 consecutive days; assay type: functional; conditions: ip, in the assay text read “dosed intraperitoneally” for “dosed perorally”
How it was run: (§1)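 Female Swiss mice infected with P. vinckei petteri 279BY on day 0. Dosing once daily on days 1–4 post infection, ip or po as given in each line, n = 3 per dose. Parasitemia measured on day 5 and expressed as decrease relative to untreated control. ED50 derived from the dose series.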

Plasmodium vinckei [2] = assay: Antimalarial activity against Plasmodium vinckei 279BY infected in Swiss mice (Mus musculus) assessed as reduction in parasitemia at 180 mg/kg, po; assay type: functional; design: scale not given: the % may be the effect or the level left; how it was run: as §1
Plasmodium vinckei [3] = assay: Antimalarial activity against Plasmodium vinckei 279BY infected in Swiss mice (Mus musculus) assessed as reduction in parasitemia at 5 mg/kg, intraperitoneally; assay type: functional; design: scale not given: the % may be the effect or the level left; conditions: route intraperitoneal; how it was run: as §1

SMILES	IC50 (Plasmodium falciparum) [nM]	ED50 (Plasmodium vinckei [1]) [mg/kg]	Activity (Plasmodium vinckei [2]) [%]	Activity (Plasmodium vinckei [3]) [%]
Cl.Cl.N=C(NCCCCCCCCCCCCNC(=N)c1ccccc1)c1ccccc1	13.5	> 10		
COc1ccccc1C(=N)NCCCCCCCCCCCCNC(=N)c1ccccc1OC.Cl.Cl	24.5	12		
Cl.Cl.NC(=O)NCCCCCCCCCCCCNC(N)=O	9.15	8.5		
COc1ccc(C(=N)NCCCCCCCCCCCCNC(=N)c2ccc(OC)cc2)cc1.Cl.Cl	26.5	> 20		
N=C(NCCCCCCCCCCCCNC(=N)c1ccc([N+](=O)[O-])cc1)c1ccc([N+](=O)[O-])cc1	520			
COc1cc(OC)cc(C(=N)NCCCCCCCCCCCCNC(=N)c2cc(OC)cc(OC)c2)c1.Cl.Cl	39	5	20	
COc1ccc(C(=N)NCCCCCCCCCCCCNC(=N)c2ccc(OC)c(OC)c2)cc1OC.Cl.Cl	6.7	> 5		40
Cl.Cl.N=C(NCCCCCCCCCCCCNC(=N)c1ccc2c(c1)OCO2)c1ccc2c(c1)OCO2	55.5	12		
N=C(NCCCCCCCCCCCCNC(=N)c1ccco1)c1ccco1	715			
CCC(=N)NCCCCCCCCCCCCNC(=N)CC.Cl.Cl	18	> 10		
Cl.Cl.N=C(NCCCCCCCCCCCCNC(=N)C1CC1)C1CC1	16	5		
COc1cccc(C(=N)NCCCCCCCCCCCCNC(=N)c2cccc(OC)c2)c1.Cl.Cl	6.6	5	42	
Cc1ccc(C(=N)NCCCCCCCCCCCCNC(=N)c2ccc(C)cc2)cc1.Cl.Cl	10	3.1		
Cl.Cl.N=C(NCCCCCCCCCCCCNC(=N)c1ccc(N)cc1)c1ccc(N)cc1	14	2.2	58	
CC(C)C(=N)NCCCCCCCCCCCCNC(=N)C(C)C.Cl.Cl	10.2	7		
N=C(NCCCCCCCCCCCCNC(=N)c1ccc(C(F)(F)F)cc1)c1ccc(C(F)(F)F)cc1	455			
CC(=N)NCCCCCCCCCCCCNC(C)=N.Cl.Cl		3.1		

Source: ChEMBL document CHEMBL1255542, “Reverse-benzamidine antimalarial agents: design, synthesis, and biological evaluation” (Bioorg Med Chem Lett, 2010)
